{"source": "ChEMBL document CHEMBL1221405", "about": "“Chlorinated iridoid glucosides from Veronica longifolia and their antioxidant activity” (J Nat Prod, 2010)", "format_in_all_cases": "functional", "key": {"[1]": {"test_system": "Radical scavenging activity", "assay": "Antioxidant activity assessed as DPPH radical scavenging activity after 30 mins", "method_in_brief": "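Compounds in MeOH at various concentrations were added to DPPH in MeOH (80 µg/mL). After 30 min, remaining DPPH was read by absorbance at 520 nm. Scavenging was calculated against a blank (100%) holding only DPPH and solvent.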"}, "[2]": {"assay": "Antioxidant activity assessed as nitric oxide scavenging activity after 150 mins by Griess assay", "method_in_brief": "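Serially diluted samples were mixed with an equal volume of 10 mM sodium nitroprusside in PBS and incubated under light at room temperature for 150 min. After 10 min, nitrite chromophore absorbance was read at 577 nm.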"}, "[3]": {"assay": "Antioxidant activity assessed as superoxide radical scavenging activity by NBT method", "method_in_brief": "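Alkaline DMSO method (modified Kunchandy and Rao). Samples in DMSO were mixed with NBT (1 mg/mL in DMSO). Alkaline DMSO (DMSO with 5 mM NaOH in water) was added to give the final mixture. Absorbance was read at 560 nm.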"}}}
{"smiles": "O=C(O[C@H]1[C@@H]2C=CO[C@@H](O[C@H]3O[C@@H](CO)[C@H](O)[C@@H](O)[C@@H]3O)[C@@H]2[C@](O)(CO)[C@@H]1Cl)c1ccc(O)c(O)c1", "note": "[LONGIFOLIOSIDES A]", "values": [{"measurement": "IC50", "setting": "[1]", "result": 27, "unit": "µg/mL"}, {"measurement": "IC50", "setting": "[2]", "result": 149, "unit": "µg/mL"}, {"measurement": "IC50", "setting": "[3]", "result": 92, "unit": "µg/mL"}]}
{"smiles": "O=C1O[C@H]([C@@H](O)CO)C(O)=C1O", "note": "[ASCORBIC ACID]", "values": [{"measurement": "IC50", "setting": "[1]", "result": "< 10", "unit": "µg/mL"}, {"measurement": "IC50", "setting": "[2]", "result": "> 1000", "unit": "µg/mL"}, {"measurement": "IC50", "setting": "[3]", "result": 13, "unit": "µg/mL"}]}
{"smiles": "O=C(/C=C/c1ccc(O)c(O)c1)O[C@H]1[C@@H]2C=CO[C@@H](O[C@H]3O[C@@H](CO)[C@H](O)[C@@H](O)[C@@H]3O)[C@@H]2[C@](O)(CO)[C@@H]1Cl", "note": "[LONGIFOLIOSIDE B]", "values": [{"measurement": "IC50", "setting": "[1]", "result": 19, "unit": "µg/mL"}, {"measurement": "IC50", "setting": "[2]", "result": 285, "unit": "µg/mL"}, {"measurement": "IC50", "setting": "[3]", "result": 199, "unit": "µg/mL"}]}
{"smiles": "O=c1c(O)c(-c2ccc(O)c(O)c2)oc2cc(O)cc(O)c12", "note": "[QUERCETIN]", "values": [{"measurement": "IC50", "setting": "[1]", "result": "< 10", "unit": "µg/mL"}, {"measurement": "IC50", "setting": "[2]", "result": 96, "unit": "µg/mL"}, {"measurement": "IC50", "setting": "[3]", "result": 68, "unit": "µg/mL"}]}
